Consider three molecules from ChEMBL document CHEMBL2169742, “Design, synthesis, and biological evaluation of novel transrepression-selective liver X receptor (LXR) ligands with 5,11-dihydro-5-methyl-11-methylene-6H-dibenz[b,e]azepin-6-one skeleton” (J Med Chem, 2012).

Series [1] in a line: Metabolic stability in human liver microsomes assessed as compound remaining at 0.1 uM by LC-MS/MS analysis. The format is ADME, Microsome. The conditions noted are these: read-out: Stability. The gist of the method: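 Human liver microsomes were incubated with compound at 0.1 μM. Percent parent remaining was quantified by LC/MS/MS; imipramine, propranolol, terfenadine and verapamil served as controls.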
(Microsomes from liver hold many membrane-bound enzymes, among them those of drug oxidation.)

Series [2] can be described thus: Apparent permeability from apical to basal side of human Caco2 cells at 10 uM. Format: ADME, cell-based. The settings on record: Caco-2. The gist of the method: (§1)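 Colchicine and ranitidine were low-permeability controls, propranolol the high-permeability control, labetalol the P-gp substrate control.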
(In general: Caco-2 monolayers are a common model of the intestinal barrier.)

Series [3] in a line: Permeability from apical to basal side of human Caco2 cells at 10 uM. Format: ADME, cell-based. The conditions noted are these: Caco-2, read-out: permeability. The procedure, abridged: as §1
The target of series [4] is T1, Oxysterols receptor LXR-alpha (Homo sapiens, UniProt Q13133).
T1 sequence (Q13133 whole entry): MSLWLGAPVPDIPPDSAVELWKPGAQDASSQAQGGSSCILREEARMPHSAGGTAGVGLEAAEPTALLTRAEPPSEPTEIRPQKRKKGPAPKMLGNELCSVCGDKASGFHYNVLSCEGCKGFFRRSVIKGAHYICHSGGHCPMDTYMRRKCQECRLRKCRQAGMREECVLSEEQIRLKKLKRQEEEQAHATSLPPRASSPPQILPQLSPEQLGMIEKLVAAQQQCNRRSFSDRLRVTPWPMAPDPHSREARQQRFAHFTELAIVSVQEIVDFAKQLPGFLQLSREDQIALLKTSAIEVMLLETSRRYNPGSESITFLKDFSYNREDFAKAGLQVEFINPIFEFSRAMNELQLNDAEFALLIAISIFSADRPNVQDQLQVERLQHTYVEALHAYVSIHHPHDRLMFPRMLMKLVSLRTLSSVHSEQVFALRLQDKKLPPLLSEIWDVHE
As to the kind of experiment: Transactivational agonist activity at human LXRalpha transfected in HEK293 cells expressing CMX-Gal4N assessed as luciferase activity after 16 hrs by reporter gene assay relative to N-(4-(1,1,1,3,3,3-hexafluoro-2-hydroxypropan-2-yl)phenyl)-N-methylbenzamide. Format: cell-based. The settings on record: read-out: Efficacy. For orientation: A reporter such as luciferase makes a cellular process visible.

The target in series [5] is T1, Oxysterols receptor LXR-alpha. As to the kind of experiment: Transactivational agonist activity at human LXRalpha transfected in HEK293 cells expressing CMX-Gal4N assessed as luciferase activity after 16 hrs by reporter gene assay. The format is cell-based.
In series [6] the test system is Peritoneal macrophage cell. As to the kind of experiment: Inhibition of LPS-induced IL-1beta mRNA expression in LXRalpha-deficient C57BL/6J mouse peritoneal macrophages at 10 uM incubated for 6 hrs prior to LPS-challenge measured after 18 hrs by RT-PCR analysis. The format is functional, cell-based. The procedure, abridged: (§2)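 Thioglycollate-elicited peritoneal macrophages (wild-type C57BL/6J or LXRα-null, 8–10 weeks) were plated at 4 × 10⁶/well and pretreated with compound 6 h before LPS 100 ng/mL. Cells were harvested after 18 h. il-6 and il-1β mRNA were measured by real-time quantitative PCR, normalized to GAPDH.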

In series [7] the test system is Peritoneal macrophage cell. As to the kind of experiment: Inhibition of LPS-induced IL-6 production in LXRalpha,LXRbeta-deficient C57BL/6J mouse peritoneal macrophages at 10 uM incubated for 6 hrs prior to LPS-challenge measured after 18 hrs by ELISA. The format is functional, cell-based. The gist of the method:
(§3)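 Thioglycollate-elicited peritoneal macrophages came from 8–10-week LXRα/β-null mice on C57BL/6J background, harvested 4 days post-injection. They were adhered, rested 24 h and plated at 2 × 10⁵/well, then pretreated with compound 6 h before LPS 10 ng/mL. Supernatant mIL-6 was measured by ELISA after 18 h; means ± SE of ≥3 independent measurements, ANOVA.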

A short description of series [8]: Induction of LPS-induced IL-6 production in LXRalpha,LXRbeta-deficient C57BL/6J mouse peritoneal macrophages at 10 uM incubated for 6 hrs prior to LPS-induction measured after 18 hrs by ELISA. Format: cell-based. The settings on record: peritoneal macrophage cell. The gist of the method:
as §3

Series [9] concerns the target T2, Oxysterols receptor LXR-beta (Homo sapiens, UniProt P55055).
T2 sequence (P55055 whole entry): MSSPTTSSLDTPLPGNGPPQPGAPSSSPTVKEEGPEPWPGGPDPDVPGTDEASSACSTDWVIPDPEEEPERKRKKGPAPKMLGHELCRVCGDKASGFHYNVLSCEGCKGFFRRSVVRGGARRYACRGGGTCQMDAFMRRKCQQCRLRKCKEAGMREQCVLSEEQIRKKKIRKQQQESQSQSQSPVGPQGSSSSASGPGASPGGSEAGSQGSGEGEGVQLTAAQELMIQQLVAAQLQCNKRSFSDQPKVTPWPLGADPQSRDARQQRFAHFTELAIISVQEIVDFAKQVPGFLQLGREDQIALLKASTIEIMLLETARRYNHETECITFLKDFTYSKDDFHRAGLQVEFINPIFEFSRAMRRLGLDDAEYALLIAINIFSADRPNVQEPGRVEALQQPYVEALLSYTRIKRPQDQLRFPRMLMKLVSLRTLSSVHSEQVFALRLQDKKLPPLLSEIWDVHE
As to the kind of experiment: Transactivational agonist activity at human LXRbeta transfected in HEK293 cells expressing CMX-Gal4N assessed as luciferase activity after 16 hrs by reporter gene assay relative to N-(4-(1,1,1,3,3,3-hexafluoro-2-hydroxypropan-2-yl)phenyl)-N-methylbenzamide. The format is cell-based. The conditions noted are these: read-out: Efficacy.

For series [10], the target named is T2, Oxysterols receptor LXR-beta. As to the kind of experiment: Transactivational agonist activity at human LXRbeta transfected in HEK293 cells expressing CMX-Gal4N assessed as luciferase activity after 16 hrs by reporter gene assay. Format: cell-based. The procedure, abridged:
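Gal4-hLXRα or Gal4-hLXRβ chimera (15 ng) cotransfected with tk-MH100×4-luc reporter (50 ng) and CMX-β-gal (10 ng) into HEK293 cells by calcium phosphate. Luciferase was normalized to β-gal, in triplicate.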

Series [11] is described as follows: Transrepressional activity at LXR in C57BL/6J mouse peritoneal macrophages assessed as inhibition of LPS-induced IL-1beta mRNA expression at 10 uM incubated for 6 hr prior to LPS-challenge measured after 18 hrs by RT-PCR analysis. The procedure, abridged:
as §2

Series [12] has as its target T3, Liver X receptor (Homo sapiens, UniProt Q13133+P55055).
T3 sequence (Q13133 whole entry): T1 sequence (Q13133 whole entry)
T3 sequence (P55055 whole entry): T2 sequence (P55055 whole entry)
As to the kind of experiment: Transrepressional activity at LXR in human TPA-activated THP1 cells assessed as inhibition of LPS-induced IL6 production incubated for 6 hrs prior to LPS-challenge measured after 18 hrs by ELISA. Format: cell-based. The settings on record: thp-1.

Series [13] is described as follows: Transrepressional activity at LXR in C57BL/6J mouse peritoneal macrophages assessed as inhibition of LPS-induced IL-6 mRNA expression at 10 uM incubated for 6 hr prior to LPS-challenge measured after 18 hrs by RT-PCR analysis. The procedure, abridged: as §2
Series [14] deals with Peritoneal macrophage cell. As to the kind of experiment: Inhibition of LPS-induced IL-6 mRNA expression in LXRalpha-deficient C57BL/6J mouse peritoneal macrophages at 10 uM incubated for 6 hrs prior to LPS-challenge measured after 18 hrs by RT-PCR analysis. The format is functional, cell-based. The gist of the method:
as §2

A short description of series [15]: Induction of LPS-induced IL-6 production in LXRalpha,LXRbeta-deficient C57BL/6J mouse peritoneal macrophages at 3 uM incubated for 6 hrs prior to LPS-induction measured after 18 hrs by ELISA. The settings on record: peritoneal macrophage cell. The format is cell-based. The procedure, abridged:
as §3

One may read the EC50 as the midpoint of the concentration-response curve. As usually defined, the IC50 is the midpoint of a concentration-inhibition curve.

Each structure is given as a SMILES string. The source made the active and inactive calls. No cut-off for these calls is given here. Where only a bound is given, the exact number is not on record here.

Regarding `C=C1c2ccccc2C(=O)N(C)c2ccc(O)cc21`, in [1], the remaining at 0.1 µM was 87.8%. For the same molecule, the Papp A→B at 10 µM is no less than 200 nm/s in [2] and 843 nm/s in series [3].

Consider `C=C1c2ccccc2C(=O)N(C)c2ccc(C(O)(C(F)(F)F)C(F)(F)F)cc21`, for which the Emax in series [4] was 45%; in series [9], 73%. Also, the EC50 was 1.7 µM in series [5] and 0.77 µM in series [10]. The inhibition entry in series [6], in series [7] and in series [14] was “inactive” throughout. In series [8], the Activity result is “Toxic”. Further, the inhibition result in [11] and in series [13] was “Active” throughout. Also, in series [12], the half-inhibitory concentration (IC50) is 5.8 µM.

For `O=S(=O)(c1ccccc1)N(CC(F)(F)F)c1ccc(C(O)(C(F)(F)F)C(F)(F)F)cc1` [T091317], the Emax in [4] is 124%; in [9] it was 118%. For the same molecule, the Activity entry in series [15] is reported as “Toxic”.
